The source made the active and inactive calls. The calls are words filed in the database; no cut-off is given here.

Drawing on ChEMBL document CHEMBL3046122, “Preparation and biological activity of four epiprogoitrin myrosinase-derived products” (2001), this text covers Activity for 4 molecules.

The subject of assay [1] is Lactuca sativa. Nature of the assay: Toxicity against Lactuca sativa (lettuce) assessed as seed radicle protrusion at low concentration after 7 days. The assay is classed as functional, organism-based. In short, it runs like this: (§1)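 Lettuce (L. sativa cv. Romana) seeds were kept on filter paper at 20 °C for 7 days with each product at 0.4-32.0 mM. Seedlings were scored at the end for abnormalities: root apex necrosis, absent cotyledons, and imbibed seeds with broken coats from starting radicle protrusion.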

In assay [2] the test system is Lactuca sativa. Nature of the assay: Toxicity against Lactuca sativa (lettuce) assessed as imbibed seed with broken seed coat at low concentration after 7 days. The assay is classed as functional, organism-based. In short, it runs like this:
as §1

In assay [3] the test system is Lactuca sativa. Nature of the assay: Toxicity against Lactuca sativa (lettuce) assessed as decrease in cotyledons at low concentration after 7 days. The format is functional, organism-based. Summed up: as §1
Assay [4] relates to Lactuca sativa. The assay can be described thus: Toxicity against Lactuca sativa (lettuce) assessed as root apex necrosis at low concentration after 7 days. The assay is classed as functional, organism-based. Summed up:
as §1

Assay [5] concerns Lactuca sativa. The assay can be described thus: Toxicity against Lactuca sativa (lettuce) assessed as Inhibition of root growth up to 16 mM after 7 days relative to control. The assay is classed as functional, organism-based. Summed up: (§2)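 Lettuce (L. sativa cv. Romana) seeds were kept on filter paper at 20 °C for 7 days with each product at 0.4-32.0 mM. Root length of normal seedlings was measured at the end and given as percent of the untreated control. Three replicates were run.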

Assay [6] concerns Lactuca sativa. Nature of the assay: Antigerminative activity against Lactuca sativa (lettuce) seeds at 0.8 to 20 mM after 7 days relative to control. The format is functional, organism-based. Summed up:
(§3)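 Lettuce (L. sativa cv. Romana) seeds germinated on filter paper at 20 °C for 7 days with each product at 0.4-32.0 mM. Read-out is the mean percentage of normal seedlings, expressed as percent of the untreated control.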

Assay [7] relates to Lactuca sativa. The assay can be described thus: Toxicity against Lactuca sativa (lettuce) assessed as root tissue rotting at 32 mM after 7 days. The assay is classed as functional, organism-based.
Assay [8] concerns Lactuca sativa. The assay can be described thus: Toxicity against Lactuca sativa (lettuce) assessed as decrease in root hair at 24 to 32 mM after 7 days. The assay is classed as functional, organism-based.
The subject of assay [9] is Lactuca sativa. Nature of the assay: Toxicity against Lactuca sativa (lettuce) assessed as branched root formation at low concentration after 7 days. The format is functional, organism-based.
The test system of assay [10] is Lactuca sativa. The assay can be described thus: Toxicity against Lactuca sativa (lettuce) assessed as Inhibition of root growth at 8 to 32 mM after 7 days relative to control. The assay is classed as functional, organism-based. Summed up:
(§4)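 Lettuce (L. sativa cv. Romana) seeds germinated on filter paper at 20 °C for 7 days with doses of 0.4-32.0 mM. Root length of normal seedlings was measured at the end and expressed as percent of control. Three replicates were run, with standard error given.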

In assay [11] the test system is Lactuca sativa. Nature of the assay: Toxicity against Lactuca sativa (lettuce) assessed as Inhibition of root growth at 4 mM after 7 days relative to control. The assay is classed as functional. More on the design: scale not given: the % may be the effect or the level left. In short, it runs like this:
as §4

Assay [12] relates to Lactuca sativa. Nature of the assay: Antigerminative activity against Lactuca sativa (lettuce) seeds at 24 to 32 mM after 7 days relative to control. The assay is classed as functional, organism-based. In short, it runs like this:
(§5)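 Lettuce seeds (L. sativa cv. Romana) incubated on filter paper at 20 °C for 7 days with each product at 0.4-32.0 mM. Read-out was the mean percentage of normal seedlings, expressed as percent of the untreated control.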

Assay [13] deals with Lactuca sativa. The assay can be described thus: Antigerminative activity against Lactuca sativa (lettuce) seeds up to 16 mM after 7 days relative to control. The format is functional, organism-based. In short, it runs like this:
as §5

Assay [14] concerns Lactuca sativa. The assay can be described thus: Toxicity against Lactuca sativa (lettuce) assessed as Inhibition of root growth after 7 days relative to control. The assay is classed as functional, organism-based. Summed up: as §2
Assay [15] has as its system Lactuca sativa. Nature of the assay: Antigerminative activity against Lactuca sativa (lettuce) seeds up to 2.4 to 3.2 mM after 7 days relative to control. The assay is classed as functional, organism-based. In short, it runs like this: as §3
The subject of assay [16] is Lactuca sativa. The assay can be described thus: Toxicity against Lactuca sativa (lettuce) assessed as Inhibition of root growth at 0.4 to 2 mM after 7 days relative to control. The format is functional, organism-based. In short, it runs like this: as §2
In assay [17] the test system is Lactuca sativa. The assay can be described thus: Antigerminative activity against Lactuca sativa (lettuce) seeds at 2 mM after 7 days relative to control. The format is functional, organism-based. Summed up: as §3
In assay [18] the test system is Lactuca sativa. Nature of the assay: Antigerminative activity against Lactuca sativa (lettuce) seeds at 1.2 mM after 7 days relative to control. The format is functional. In short, it runs like this: as §3
Assay [19] concerns Lactuca sativa. The assay can be described thus: Antigerminative activity against Lactuca sativa (lettuce) seeds up to 0.8 mM after 7 days relative to control. The format is functional, organism-based. Summed up:
as §3

Take `C=C[C@@H](O)CC#N`: the outcome in [1], in assay [2], in [3], in assay [4] and in [6] was Active. In assay [5], the result was inactive.
On to `C=C[C@@H]1CNC(=S)O1`, for which the outcome in assay [7], in assay [8], in assay [9], in assay [10] and in assay [12] was Active. Also, the Activity in assay [11] is listed as over 40%. Also, the outcome in assay [13] was inactive.
As for `N#CC[C@H](O)[C@H]1CS1`, the result in [1], in assay [2], in assay [3], in assay [4] and in assay [15] was Active. Moreover, the Activity entry in assay [14] was “Dose-dependent effect”.
For the molecule `N#CC[C@H](O)[C@@H]1CS1`, the result in assay [1], in assay [2], in [3], in assay [4], in assay [16] and in assay [17] was Active. Moreover, the outcome in assay [19] was Active. The Activity in [18] came out at 40%.
